Source: PubChem BioAssay (several laboratories)
A selection: hits, their analogues and other compounds. The true share with any hit is near 1.7%.
DSG3 Ab inh = human desmoglein-3 autoantibody binding inhibition | actives 0.48% (n = 310,000) | binding (percent of control), % at 10 µM | DSG3-coupled beads, scFv-anti-DSG3-GFP binding, flow cytometry; active compounds read low | P32926;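 active = binding more than 3 SD below its plate's average and above zero; inconclusive = below that plate limit but binding exactly zero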;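 note: hits lower antibody fragment binding to DSG3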
Vif inh = inhibitors of HIV Vif; AID 602346; inhibition, % at 7.49 µM; HEK293T cells, Vif self-association by quenched fluorescence, imaging, 24 h; actives 0.35% (n = 340,000); in the data active = inhibition above about 50%, passing the limit was not always enough; inconclusive = no clear call, values can overlap the other calls; inactive = below about 31%
T cell modulator = T cell immune modulation candidate. response (vesicle binding), % at 7 µM. actives 0.068% (n = 330,000). 2C CD8+ T cell-vesicle binding, flow cytometry; active compounds read low. AID 2052;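 active = response, share of CD8 T cells binding vesicles, and their 90th percentile fluorescence all below set limits, cut at about 80% in these data, passing the limit was not always enough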;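 note: values below 100% mean blocked vesicle binding to the CD8+ T cells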
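Read-out – percent CD8+ FL2 mean versus row control · System – murine 2C transgenic CD8+ T lymphocytes · Times – 1.5 h cell–vesicle binding at 37 °C, then 20 min icy labelling · Control set – naked vesicles low, QL9 vesicles with vehicle high · Detection – cytometric PE anti-B7-1 and Alexa647 anti-CD8 signals after 1% paraformaldehyde fixation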
Myeloid diff 2 = promotes myeloid progenitor differentiation | actives 1% (n = 360,000) | calls only at 10 µM | ER-HoxA9 myeloid progenitors, lysozyme-GFP differentiation, flow cytometry;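 active = normalized GFP-positive differentiation at or above the plate's own cutoff, the solvent-only control mean plus 3 SD; inconclusive = no clear call, values can overlap the other calls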;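 note: cells exposed to compound for four days before flow analysis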
Starred values were filed as active, the others as inactive; i = inactive; ? = inconclusive; · = no result shown; + = active, no number.

SMILES | DSG3 Ab inh | Vif inh | T cell modulator | Myeloid diff 2
COc1ccc(NC(=O)c2ccc3c(c2)C(=O)N(Cc2cccnc2)C3=O)cc1 | 70* | 1 | 452 | i
Cc1nc(SCCc2ccccc2)[nH]c(=O)c1C | 96 | 0 | 321 | i
Cc1ccc(-n2cc(CN3CCC(CO)(Cc4cccc(C(F)(F)F)c4)CC3)cn2)cc1 | 95 | -6 | 192 | +
Cc1cc(C)cc(OCc2ccc(C(=O)NN)o2)c1 | · | -5 | 144 | +
O=C(O)c1ccc(Sc2ccccn2)c([N+](=O)[O-])c1 | 101 | -2 | 196 | i
O=C(NC(c1ccc(-c2ccccc2)cc1)c1cnccn1)C1CCN(CCN2C(=O)c3ccccc3C2=O)CC1 (configuration not stated) | · | 5 | · | i
O=C(c1ccccc1F)N1CCCC(N2CCN(Cc3ccc4c(c3)OCO4)CC2)C1 (configuration not stated) | 99 | -3 | · | i
C[C@H](CO)N1C[C@H](C)[C@H](CN(C)S(=O)(=O)c2cccs2)OCc2cnnn2CCCC1=O | 95 | · | · | i
Cn1c(/C(C#N)=C/c2ccc(-c3ccc(S(N)(=O)=O)cc3)o2)nc2ccccc21 | 104 | 30 | 338 | +
Cc1cccc(CNC(=O)c2sc(=O)n(Cc3ccc(S(C)(=O)=O)cc3)c2C)c1 | · | -3 | · | i
CC(=O)OC[C@@H]1CN(Cc2ccccc2)C[C@H](n2cnc3c(NCc4ccc(F)cc4)ncnc32)O1 | · | 0 | · | i
O=C(NCc1ccc(OC(F)(F)F)cc1)c1cccc2c1C(=O)c1ccc(N3CCC(Cc4ccccc4)CC3)cc1S2(=O)=O | 122 | · | 158 | +
COc1ccc(NC(=O)c2cccnc2)cc1 | 112 | 3 | 210 | i
CC1=C(C(=O)N(C)C)CC(CC(=O)NCCc2ccccn2)C(=O)N1CCCN1CCCC1=O (configuration not stated) | 114 | 5 | · | i
CCCN(CC(=O)Nc1ccccc1C)C(=O)c1ccc2ccccc2n1 | 109 | -4 | 232 | i
COc1ccc(/C=N/NC(=O)c2ccc(CSc3nc(C)cc(C)n3)cc2)c(OC)c1OC | 101 | 5 | 241 | +
C/C(=N\NC(=O)Cn1cc([N+](=O)[O-])cn1)c1ccco1 | 110 | 10 | 0.0* | i
CC(C)COc1ccc(C(=O)N2C(=O)c3ccc(N)cc3C2=O)cc1 | 39* | -4 | 110 | i
CCN(CC(=O)Nc1ccccc1OC)C(=O)c1cccc(-n2cccc2)c1 | 107 | 9 | 243 | i
Cc1cc(=O)oc2cc(OCC(=O)NCCc3ccccc3)ccc12 | 97 | 3 | 183 | +
Cc1cc(C(=O)N2CCC2(C)C(=O)Nc2cccc3c2CCCC3)nn1C (configuration not stated) | · | 7 | · | i
Cc1cc(Br)ccc1NC(=O)CN1C(=O)C2CC=CCC2C1=O (configuration not stated) | 101 | 10 | 732 | i
O=C(COC(=O)/C=C/c1ccc(Cl)cc1)Nc1ccc2[nH]c(=O)[nH]c2c1 | 97 | 1 | 435 | i
COc1ccc(N2CCN(Cc3nc(N)nc(Nc4ccccc4OC)n3)CC2)cc1 | 99 | 4 | 293 | i
COc1cc(S(=O)(=O)N(Cc2cccs2)CC2CCCO2)ccc1-n1cnnn1 (configuration not stated) | 125 | 3 | 262 | i
SMILES | DSG3 Ab inh | Vif inh | T cell modulator | Myeloid diff 2
CCOc1ccc(NC(=O)CCC(=O)NNC(=O)COc2ccc(C)cc2)cc1 | 84* | -4 | 123 | i
Cc1cc(C)n2nc(-c3ccsc3-n3c(C)ccc3C)cc2n1 | 87 | 3 | 574 | +
S=c1[nH]nc(COc2ccccc2)n1/N=C/C=C/c1ccccc1 | 102 | 0 | 357 | i
CCOC(=O)CSc1nc2ccsc2c(=O)n1C1CCN(C(=O)OCC)CC1 | 98 | -11 | 476 | i
CC1(C)CC(=O)C2=C(C1)N(Cc1ccco1)C(=O)C2(NC(=O)c1ccc(Cl)cc1Cl)C(F)(F)F (configuration not stated) | 97 | -5 | 223 | i
CSc1ccc(CN(C)C(=O)c2cc(=O)c3ccccc3o2)cc1 | · | 13 | i | +
COCCN1Cc2cccc(C(=O)Nc3ccc(C)cc3)c2C1=O | 93 | -6 | 680 | i
O=C(COc1ccccc1)Nc1c2c(nn1-c1ccccc1)CS(=O)C2 (configuration not stated) | 102 | 4 | 125 | i
C=C(C)n1c(=O)n(Cc2ccccc2C)c2ccccc21 | 108 | -7 | 114 | i
O=C(O)c1cc(O)c2c(c1)[C@@H]([C@H]1c3cc(C(=O)O)cc(O)c3C(=O)c3c(O[C@@H]4O[C@H](CO)[C@@H](O)[C@H](O)[C@H]4O)cccc31)c1cccc(OC3O[C@H](CO)[C@@H](O)[C@H](O)[C@H]3O)c1C2=O (some centres not stated) | -1.1* | 4 | 470 | i
Cc1ccc(C2=NN(S(C)(=O)=O)C(c3ccc4c(c3)OCO4)C2)cc1 (configuration not stated) | 300 | · | 276 | +
CCn1c2ccccc2c2cc(NC(=O)c3ccc(Br)o3)ccc21 | · | -3 | 257 | +
N#CC1=C(N)Oc2cc(N)ccc2C1c1cc(Br)cs1 (configuration not stated) | 103 | 9 | 577 | +
COc1ccc(-c2c(C#Cc3ccsc3)c3cc(-c4ccc5[nH]ccc5c4)ccc3n2C)cc1 | 96 | 15 | 829 | +
Cc1ccc(-c2cc(-c3ccco3)c3c(N)c(C(=O)NN)oc3n2)cc1 | 110 | -14 | 483 | +
O=C1CCCCC1CCc1ccncc1 (configuration not stated) | 94 | 5 | · | i
COc1ccc(/C=N/Nc2ncc(Br)cn2)c(OC)c1 | 66* | 5 | 548 | i
CCCC(C)NC(=O)c1ccc(F)cc1 (configuration not stated) | 27* | · | 162 | i
COCc1cccc(-c2csc(C(C)(NC(C)=O)c3ccccc3)n2)c1 (configuration not stated) | · | 3 | · | ·
COC(CNC(=O)c1ccc(CS(=O)(=O)c2ccc(C)cc2)o1)OC | 96 | -13 | 151 | +
Cc1cccc2cc(C#N)c(SCC(=O)N3CC(=O)Nc4ccccc43)nc12 | 101 | 61* | 409 | ?
CCOC(=O)CC(=O)CSc1ccc2nnc(-c3ccc(C)cc3)n2n1 | 94 | -4 | 460 | +
CN(Cc1cccc(F)c1)C(=O)c1ccc(S(=O)(=O)N2CCCCCC2)cc1 | · | 2 | 137 | i
CCCCNC(=O)Nc1nc2ccc(CC)cc2s1 | 107* | 3 | 274 | i
COc1cc(N2CCCC2)c(OC)cc1/C=C(/C#N)c1ccc(F)cc1 | 277 | 63* | 323 | ·
SMILES | DSG3 Ab inh | Vif inh | T cell modulator | Myeloid diff 2
CC(C)C(NS(=O)(=O)c1c(Cl)cccc1Cl)C(=O)OCC(=O)c1c[nH]c2ccccc12 (configuration not stated) | 113 | -4 | 234 | +
Cc1cc(=O)n2c(nc3ccccc32)s1 | 102 | -1 | · | i
COc1cc(OC)cc(C(=O)N(Cc2ccco2)c2c(N)n(Cc3ccccc3)c(=O)[nH]c2=O)c1 | 104 | 18 | · | i
CCNc1nc(Cl)nc(NCc2ccccc2)n1 | · | 0 | 795 | i
CN(C)C(=O)c1ccc(Cc2cn(C)c3ccccc23)nc1 | · | · | · | i
O=C(Nc1ccc(-c2nc3ccccc3o2)cc1)c1ccc(N2C(=O)C3C4C=CC(C4)C3C2=O)cc1 (configuration not stated) | 55* | 8 | 248 | i
